Results reported in ChEMBL document CHEMBL1671756, “In vitro and in vivo antifungal susceptibilities of the Mucoralean fungus Cunninghamella” (2010).
The source made the active and inactive calls.

Legend:
Type in all cases: functional, organism-based
[1] = system: Cunninghamella bertholletiae; assay: Antifungal activity against Cunninghamella bertholletiae UTHSC 04-2581 infected in neutropenic OF1 mouse assessed as increase in mouse survival rate at 0.8 mg/kg, iv qd administered 1 day after infection for 7 days relative to untreated control; design: dose 0.8 mg/kg
Method in brief: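 Male OF1 mice (~30 g) were made neutropenic with cyclophosphamide 200 mg/kg i.p. plus 5-fluorouracil 150 mg/kg i.v. 1 day before challenge. Challenge was 1 × 10⁴ CFU sporangiospores in 0.2 ml saline via the lateral tail vein. Mice got ceftazidime 5 mg/day s.c. on days 1–7. Dosing started 24 h post-challenge for 7 days. There were 10 mice/group, observed daily for 20 days. Kaplan-Meier analysis with log-rank test.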

[2] = system: Cunninghamella bertholletiae; assay: Antifungal activity against Cunninghamella bertholletiae UTHSC 04-2581 infected in neutropenic OF1 mouse assessed as decreased fungal load in lung at 0.8 mg/kg, iv qd administered 1 day post infection measured after 4 to 5 days relative to untreated control; design: dose 0.8 mg/kg
Method in brief: (§1)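 Neutropenic male OF1 mice (cyclophosphamide 200 mg/kg i.p. plus 5-fluorouracil 150 mg/kg i.v., day −1) were given 1 × 10⁴ CFU sporangiospores i.v. in 0.2 ml saline. Treatment from 24 h: 0.8 mg/kg i.v. or oral doses once daily; 10 mice per group. Killed at day 5 (day 4 if moribund). About half of brain, lungs and kidneys homogenized in saline; 10-fold dilutions plated on PDA for 24 h at 35°C; log₁₀ CFU/g tissue.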

[3] = system: Cunninghamella bertholletiae; assay: Antifungal activity against Cunninghamella bertholletiae UTHSC 05-2275 infected in neutropenic OF1 mouse assessed as decreased fungal load in lung at 0.8 mg/kg, iv qd administered 1 day post infection measured after 4 to 5 days relative to untreated control; design: dose 0.8 mg/kg
Method in brief: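 Neutropenic male OF1 mice (cyclophosphamide 200 mg/kg i.p. + 5-fluorouracil 150 mg/kg i.v., day −1) were infected i.v. with 1 × 10⁴ CFU. Ten mice per group were treated from day 1 and killed by CO₂ on day 5, or on day 4 if moribund. Half of each brain, lung and kidney was homogenized in 1 ml saline. Ten-fold dilutions were plated on PDA for 24 h at 35°C and counted as log₁₀ CFU/g.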

[4] = system: Cunninghamella bertholletiae; assay: Antifungal activity against Cunninghamella bertholletiae UTHSC 05-2275 infected in neutropenic OF1 mouse assessed as decreased fungal load in brain at 80 mg/kg, po qd administered 1 day post infection measured after 4 to 5 days relative to untreated control; design: dose 80 mg/kg; method in brief: as §1
[5] = system: Cunninghamella bertholletiae; assay: Antifungal activity against Cunninghamella bertholletiae UTHSC 05-2275 infected in neutropenic OF1 mouse assessed as decreased fungal load in brain at 40 mg/kg, po qd administered 1 day post infection measured after 4 to 5 days relative to untreated control; design: dose 40 mg/kg; method in brief: as §1
[6] = system: Cunninghamella bertholletiae; assay: Antifungal activity against Cunninghamella bertholletiae UTHSC 05-2275 infected in neutropenic OF1 mouse assessed as increase in mouse survival rate at 40 mg/kg, po qd administered 1 day after infection for 7 days relative to untreated control; design: dose 40 mg/kg
Method in brief: (§2)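 Male OF1 mice, about 30 g, made neutropenic with cyclophosphamide 200 mg/kg i.p. plus 5-fluorouracil 150 mg/kg i.v. 1 day before challenge. Infected i.v. via the lateral tail vein with 1 × 10⁴ CFU of hemacytometer-counted sporangiospores in 0.2 ml saline. Ceftazidime 5 mg/day s.c. on days 1–7. Oral treatment started 24 h after challenge; 10 mice per group; checked daily for 20 days; Kaplan-Meier mean survival time, log-rank test.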

[7] = system: Cunninghamella bertholletiae; assay: Antifungal activity against Cunninghamella bertholletiae UTHSC 06-1945 infected in neutropenic OF1 mouse assessed as decreased fungal load in brain at 60 mg/kg, po qd administered 1 day post infection measured after 4 to 5 days relative to untreated control; design: dose 60 mg/kg; method in brief: as §1
[8] = system: Cunninghamella bertholletiae; assay: Antifungal activity against Cunninghamella bertholletiae UTSCH 05-2275 infected in diabetic OF1 mouse assessed as decreased fungal load in brain at 60 mg/kg, po qd administered 1 day post infection measured after 4 to 5 days relative to untreated control; design: dose 60 mg/kg
Method in brief: (§3)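 Diabetic male OF1 mice (streptozocin 210 mg/kg i.p.; glucose above 250 mg/dl) were challenged i.v. with 1 × 10⁵ CFU sporangiospores. Oral once-daily dosing from day 1 for 7 days; 10 mice per group. Killed at day 5 (day 4 if moribund). About half of each organ homogenized in saline; serial 10-fold dilutions plated on PDA for 24 h at 35°C; log₁₀ CFU/g tissue.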

[9] = system: Cunninghamella bertholletiae; assay: Antifungal activity against Cunninghamella bertholletiae FMR-9598 infected in neutropenic OF1 mouse assessed as decreased fungal load in brain at 60 mg/kg, po qd administered 1 day post infection measured after 4 to 5 days relative to untreated control; design: dose 60 mg/kg; method in brief: as §1
[10] = system: Cunninghamella bertholletiae; assay: Antifungal activity against Cunninghamella bertholletiae UTSCH 05-2275 infected in diabetic OF1 mouse assessed as decreased fungal load in kidney at 80 mg/kg, po qd administered 1 day post infection measured after 4 to 5 days relative to untreated control; design: dose 80 mg/kg
Method in brief: (§4)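 Male OF1 mice (mean 30 g) made diabetic with a single i.p. dose of streptozocin 210 mg/kg; blood glucose >250 mg/dl at day 10 qualified. Ceftazidime 5 mg/day s.c. given on days 1–7. Challenge by lateral tail vein with 1 × 10⁵ CFU sporangiospores in 0.2 ml saline. Oral dosing once daily for 7 days, starting 1 day after challenge. Untreated controls. Ten mice per group.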

[11] = system: Cunninghamella bertholletiae; assay: Antifungal activity against Cunninghamella bertholletiae UTHSC 06-1945 infected in neutropenic OF1 mouse assessed as increase in mouse survival rate at 60 mg/kg, po qd administered 1 day after infection; design: dose 60 mg/kg; method in brief: as §2
[12] = system: Cunninghamella bertholletiae; assay: Antifungal activity against Cunninghamella bertholletiae UTHSC 03-2241 infected in neutropenic OF1 mouse assessed as decreased fungal load in brain at 60 mg/kg, po qd administered 1 day post infection measured after 4 to 5 days relative to untreated control; design: dose 60 mg/kg; method in brief: as §1
[13] = system: Cunninghamella bertholletiae; assay: Antifungal activity against Cunninghamella bertholletiae UTHSC 05-2275 infected in diabetic OF1 mouse assessed as increase in mouse survival rate at 60 mg/kg, po qd administered 1 day after infection for 7 days relative to untreated control; design: dose 60 mg/kg
Method in brief: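 Male OF1 mice made diabetic with streptozocin 210 mg/kg i.p.; blood glucose above 250 mg/dl at day 10 required. Infected i.v. via the tail vein with 1 × 10⁵ CFU sporangiospores in 0.2 ml saline. Ceftazidime 5 mg/day s.c. on days 1–7. Oral once-daily treatment from day 1 for 7 days; 10 mice per group; followed for 20 days; Kaplan-Meier mean survival time, log-rank test.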

[14] = system: Cunninghamella bertholletiae; assay: Antifungal activity against Cunninghamella bertholletiae UTSCH 05-2275 infected in diabetic OF1 mouse assessed as decreased fungal load in kidney at 60 mg/kg, po qd administered 1 day post infection measured after 4 to 5 days relative to untreated control; design: dose 60 mg/kg; method in brief: as §3
[15] = system: Cunninghamella bertholletiae; assay: Antifungal activity against Cunninghamella bertholletiae UTSCH 05-2275 infected in diabetic OF1 mouse assessed as decreased fungal load in lung at 80 mg/kg, po qd administered 1 day post infection measured after 4 to 5 days relative to untreated control; design: dose 80 mg/kg; method in brief: as §4
[16] = system: Cunninghamella bertholletiae; assay: Antifungal activity against Cunninghamella bertholletiae UTHSC 03-2241 infected in neutropenic OF1 mouse assessed as increase in mouse survival rate at 60 mg/kg, po qd administered 1 day after infection; design: dose 60 mg/kg; method in brief: as §2

Measured: Activity

C[C@@H]1[C@H](O)[C@@H](C)/C=C/C=C/C=C/C=C/C=C/C=C/C=C/[C@H](O[C@@H]2O[C@H](C)[C@@H](O)[C@H](N)[C@@H]2O)C[C@@H]2O[C@](O)(C[C@@H](O)C[C@@H](O)[C@H](O)CC[C@@H](O)C[C@@H](O)CC(=O)O[C@H]1C)C[C@H](O)[C@H]2C(=O)O [AMPHOTERICIN B]
active: [1] | [2] | [3]

CC[C@@H]([C@H](C)O)n1ncn(-c2ccc(N3CCN(c4ccc(OC[C@@H]5CO[C@@](Cn6cncn6)(c6ccc(F)cc6F)C5)cc4)CC3)cc2)c1=O [POSACONAZOLE]
not listed: [1] | [2] | [3]
active: all other assays above
